Experimental data from ChEMBL document CHEMBL1151772, “Discovery of multitarget inhibitors by combining molecular docking with common pharmacophore matching” (J Med Chem, 2008).
pIC50: −log10 of the molar value.

Columns and labels:
[1] = target: T1, Leukotriene A-4 hydrolase (Homo sapiens, UniProt P09960); assay: Inhibition of epoxide hydrolase activity of human leukotriene A4 hydrolase assessed as LTB4 level by ELISA
T1 sequence (P09960 whole entry): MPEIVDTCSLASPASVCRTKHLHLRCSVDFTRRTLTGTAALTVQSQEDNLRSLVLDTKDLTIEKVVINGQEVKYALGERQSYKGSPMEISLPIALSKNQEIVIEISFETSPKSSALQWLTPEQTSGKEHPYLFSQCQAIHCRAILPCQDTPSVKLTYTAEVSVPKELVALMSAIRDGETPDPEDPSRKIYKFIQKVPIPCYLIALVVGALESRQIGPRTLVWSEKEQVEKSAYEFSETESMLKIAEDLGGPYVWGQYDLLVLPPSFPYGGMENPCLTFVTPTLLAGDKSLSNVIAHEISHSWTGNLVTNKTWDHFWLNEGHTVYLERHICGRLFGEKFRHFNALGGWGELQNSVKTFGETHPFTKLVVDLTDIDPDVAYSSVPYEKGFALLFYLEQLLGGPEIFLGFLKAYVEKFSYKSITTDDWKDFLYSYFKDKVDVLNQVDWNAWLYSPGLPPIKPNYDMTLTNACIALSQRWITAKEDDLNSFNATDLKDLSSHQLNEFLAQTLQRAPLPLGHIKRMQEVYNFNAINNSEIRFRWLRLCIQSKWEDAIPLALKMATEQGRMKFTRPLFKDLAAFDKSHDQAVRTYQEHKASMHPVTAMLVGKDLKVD
How it was run: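 LTA4 prepared by hydrolysing LTA4 methyl ester in cold acetone/NaOH under nitrogen. Enzyme (300 ng) preincubated with compound 15 min at 37 °C in 10 mM sodium phosphate pH 7.4, 4 mg/mL BSA, 5% DMSO. Reaction started with LTA4 (150 nM final), 10 min at 37 °C, stopped by dilution into buffer; LTB4 measured by ELISA. Three separate experiments.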

[2] = target: T1, Leukotriene A-4 hydrolase; assay: Inhibition of aminopeptidase activity of human leukotriene A4 hydrolase assessed as para-nitroanilide release by spectrophotometry
How it was run: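 Enzyme (1-20 µg) in 50 mM Tris-HCl pH 8.0 with 100 mM NaCl at 37 °C; inhibitor preincubated 2 min; 5% v/v DMSO final. Started with 0.125 mM Ala-p-nitroanilide; p-NA formation followed at 405 nm for 15 min, quantified against p-NA standard curve. IC50 from initial rates across inhibitor concentrations via V0/V = 1 + [I]/IC50; three separate experiments.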

[3] = target: T2, Phospholipase A2, membrane associated (Homo sapiens, UniProt P14555); assay: Inhibition of human nonpancreatic secretory phospholipase A2
T2 sequence (P14555 whole entry): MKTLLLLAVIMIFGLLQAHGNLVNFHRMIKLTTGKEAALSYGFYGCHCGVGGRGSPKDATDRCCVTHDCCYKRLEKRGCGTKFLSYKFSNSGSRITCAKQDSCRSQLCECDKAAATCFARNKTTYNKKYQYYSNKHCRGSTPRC
How it was run: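 Inhibitor preincubated with substrate 10 min at 25 °C. Enzyme added to start; ex 377/em 470 nm read kinetically for 20 min. IC50 from initial rates via V0/V = 1 + [I]/IC50; three separate experiments.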

Row | SMILES | pIC50 [1] | pIC50 [2] | pIC50 [3]
1 | NCCc1c[nH]c2c(OCc3ccccc3)cccc12 | 3.66 | 4.90 | 4.28
2 | NC(Cc1c[nH]c2ccc(OCc3ccccc3)cc12)C(=O)O (stereo not given) | 3.64 | 4.76 | 4.38
3 | O=C(C[n+]1ccc(Cc2ccc([N+](=O)[O-])cc2)cc1)c1ccccc1 | 3.41 | 4.63 | 4.36
4 | NCCOc1ccc(Oc2ccccc2)cc1 | – | – | 5.14
